≈ marks a conversion by molar mass, not a printed value.
What was measured:
[1] = Cytotoxicity against human LXFA 629L cells at 0.01 ug/ml relative to control; assay type: functional
[2] = Cytotoxicity against human RXF 393NL cells at 0.01 ug/ml relative to control; assay type: functional
[3] = Cytotoxicity against human MEXF 520L cells at 0.1 ug/ml relative to control; assay type: functional
NCI-H460 [4] = test: Cytotoxicity against human H460 cells at 0.01 ug/ml relative to control; assay type: functional
CWR22R [5] = test: Cytotoxicity against human 22Rv1 cells at 0.001 ug/ml relative to control; assay type: functional
[6] = Cytotoxicity against human RXF 486L cells at 1 ug/ml relative to control; assay type: functional
[7] = Cytotoxicity against human PC3M cells; assay type: functional, cell-based; conditions: PC-3M
Summary of the method: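 Monolayer cell survival and proliferation assay run across a panel of 36 human tumor cell lines, with IC50 determined from the resulting growth data.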

PANC-1 [8] = test: Cytotoxicity against human PANC1 cells at 0.001 ug/ml relative to control; assay type: functional
[9] = Cytotoxicity against human LXFL 1121L cells at 0.001 ug/ml relative to control; assay type: functional
[10] = Cytotoxicity against human LXFL 529L cells at 1 ug/ml relative to control; assay type: functional
DU-145 = test: Cytotoxicity against human DU145 cells at 0.001 ug/ml relative to control; assay type: functional
LNCaP = test: Cytotoxicity against human LNCAP cells at 10 ug/ml relative to control; assay type: functional
PANC-1 [11] = test: Cytotoxicity against human PANC1 cells at 1 ug/ml relative to control; assay type: functional
[12] = Cytotoxicity against human UXF 1138L cells at 0.01 ug/ml relative to control; assay type: functional
[13] = Cytotoxicity against human OVXF 899L cells at 1 ug/ml relative to control; assay type: functional
[14] = Cytotoxicity against human MEXF 394NL cells at 0.1 ug/ml relative to control; assay type: functional
[15] = Cytotoxicity against human PAXF 1657L cells at 10 ug/ml relative to control; assay type: functional
[16] = Cytotoxicity against human RXF 1781L cells at 0.001 ug/ml relative to control; assay type: functional
[17] = Cytotoxicity against human LXFA 289L cells at 0.01 ug/ml relative to control; assay type: functional
[18] = Cytotoxicity against human LXFA 629L cells at 0.1 ug/ml relative to control; assay type: functional
HCT-116 [19] = test: Cytotoxicity against human HCT116 cells at 1 ug/ml relative to control; assay type: functional
CWR22R [20] = test: Cytotoxicity against human 22Rv1 cells at 0.01 ug/ml relative to control; assay type: functional
[21] = Cytotoxicity against human MEXF 462NL cells at 10 ug/ml relative to control; assay type: functional
[22] = Cytotoxicity against human PC3M cells at 10 ug/ml relative to control; assay type: functional, PC-3M
[23] = Cytotoxicity against human RXF 1781L cells at 1 ug/ml relative to control; assay type: functional
[24] = Cytotoxicity against human HNXF 536L cells at 10 ug/ml relative to control; assay type: functional
HT-29 = test: Cytotoxicity against human HT-29 cells at 0.1 ug/ml relative to control; assay type: functional
OVCAR-3 = test: Cytotoxicity against human OVCAR3 cells at 1 ug/ml relative to control; assay type: functional
[25] = Cytotoxicity against human LXFA 629L cells at 1 ug/ml relative to control; assay type: functional
[26] = Cytotoxicity against human MEXF 514L cells at 0.1 ug/ml relative to control; assay type: functional
[27] = Cytotoxicity against human MEXF 276L cells at 0.001 ug/ml relative to control; assay type: functional, MEXF276L
[28] = Cytotoxicity against human PAXF 1657L cells at 1 ug/ml relative to control; assay type: functional
CWR22R [29] = test: Cytotoxicity against human 22Rv1 cells at 1 ug/ml relative to control; assay type: functional
[30] = Cytotoxicity against human RXF 1781L cells at 0.1 ug/ml relative to control; assay type: functional
[31] = Cytotoxicity against human MEXF 394NL cells at 10 ug/ml relative to control; assay type: functional
[32] = Cytotoxicity against human RXF 944L cells at 0.01 ug/ml relative to control; assay type: functional
[33] = Cytotoxicity against human BXF 1218L cells; assay type: functional, cell-based
Summary of the method: (§1)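 Monolayer cell survival and proliferation assay, run within a panel of 36 human tumor cell lines; IC50 determined per cell line.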

NCI-H460 [34] = test: Cytotoxicity against human H460 cells at 1 ug/ml relative to control; assay type: functional
[35] = Cytotoxicity against human GXF251L cells; assay type: functional, cell-based; conditions: GXF 251L; summary of the method: as §1
[36] = Cytotoxicity against human LXFL 1121L cells at 10 ug/ml relative to control; assay type: functional
[37] = Cytotoxicity against human HNXF 536L cells at 1 ug/ml relative to control; assay type: functional
[38] = Cytotoxicity against human MEXF 462NL cells at 0.1 ug/ml relative to control; assay type: functional
[39] = Cytotoxicity against human RXF 486L cells at 10 ug/ml relative to control; assay type: functional
[40] = Cytotoxicity against human CNXF 498NL cells at 0.01 ug/ml relative to control; assay type: functional
[41] = Cytotoxicity against human MEXF 514L cells at 0.01 ug/ml relative to control; assay type: functional
[42] = Cytotoxicity against human LXFA 526L cells at 10 ug/ml relative to control; assay type: functional
[43] = Cytotoxicity against human GXF251L cells at 0.01 ug/ml relative to control; assay type: functional
[44] = Cytotoxicity against human MAXF 401NL cells; assay type: functional, cell-based
Summary of the method: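 Monolayer cell survival and proliferation assay run across a panel of 36 human tumour cell lines; IC50 values determined.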

MCF7 = test: Cytotoxicity against human MCF7 cells at 0.1 ug/ml relative to control; assay type: functional
T-24 = test: Cytotoxicity against human T24 cells at 0.01 ug/ml relative to control; assay type: functional
[45] = Cytotoxicity against human LXFA 289L cells at 1 ug/ml relative to control; assay type: functional
[46] = Cytotoxicity against human LXFL 529L cells at 10 ug/ml relative to control; assay type: functional
[47] = Cytotoxicity against human MAXF 401NL cells at 1 ug/ml relative to control; assay type: functional
HCT-116 [48] = test: Cytotoxicity against human HCT116 cells at 0.001 ug/ml relative to control; assay type: functional
[49] = Cytotoxicity against human UXF 1138L cells at 10 ug/ml relative to control; assay type: functional
[50] = Cytotoxicity against human RXF 944L cells at 0.001 ug/ml relative to control; assay type: functional
[51] = Cytotoxicity against human BXF 1218L cells at 10 ug/ml relative to control; assay type: functional

In the case of `C=C1[C@@H](O)[C@H]2O[C@@]2(C[C@H]2C(C)=CC[C@H]3C(C)(C)CCC[C@]23C)[C@@H](O)[C@H]1O` [EPOXYPHOLAMIN D], the Activity [1] is reported as 87%, the Activity [2] is reported as 126% and the Activity [3] is reported as 92%. For the same compound, the Activity (NCI-H460 [4]) was 98%, the Activity (CWR22R [5]) was 92% and the Activity [6] was 82%. It also gave an IC50 [7] of 0.72 µM, an IC70 [7] of 0.605 µg/mL (≈ 1.67 µM) and an IC90 [7] of 4.12 µg/mL (≈ 11.4 µM). The Activity (PANC-1 [8]) was 90%, the Activity [9] was 116% and the Activity [10] was 85%. For the same compound, the Activity (DU-145) was 91%, the Activity (LNCaP) was 27% and the Activity (PANC-1 [11]) was 68%. It also gave an Activity [12] of 107%, an Activity [13] of 84% and an Activity [14] of 99%. The Activity [15] was 9%, the Activity [16] was 98% and the Activity [17] was 101%. For the same compound, the Activity [18] was 81%, the Activity (HCT-116 [19]) was 87% and the Activity (CWR22R [20]) was 81%. For the same compound, the Activity [21] was 12%, the Activity [22] was 5% and the Activity [23] was 100%. For the same compound, the Activity [24] was 5%, the Activity (HT-29) was 108% and the Activity (OVCAR-3) was 43%. It also gave an Activity [25] of 53%, an Activity [26] of 142% and an Activity [27] of 98%. It also gave an Activity [28] of 73%, an Activity (CWR22R [29]) of 48% and an Activity [30] of 98%. For the same compound, the Activity [31] was 6%, the Activity [32] was 138% and the IC50 [33] was 1.43 µM. It also gave an IC70 [33] of 0.969 µg/mL (≈ 2.67 µM), an IC90 [33] of over 10 µg/mL and an Activity (NCI-H460 [34]) of 86%. It also gave an IC50 [35] of 2.07 µM, an IC70 [35] of 2.75 µg/mL (≈ 7.6 µM) and an IC90 [35] of 17.4 µg/mL (≈ 47.9 µM). It also gave an Activity [36] of 5%, an Activity [37] of 88% and an Activity [38] of 167%. It also gave an Activity [39] of 10%, an Activity [40] of 91% and an Activity [41] of 123%. The Activity [42] was 19%, the Activity [43] was 100% and the IC50 [44] was 2.57 µM. The IC70 [44] was 3.16 µg/mL (≈ 8.72 µM), the IC90 [44] was 11.4 µg/mL (≈ 31.3 µM) and the Activity (MCF7) was 96%. It also gave an Activity (T-24) of 97%, an Activity [45] of 102% and an Activity [46] of 14%. The Activity [47] was 48%, the Activity (HCT-116 [48]) was 88% and the Activity [49] was 9%. It also gave an Activity [50] of 150% and an Activity [51] of 17%.

— ChEMBL document CHEMBL1649383, “Mode of action of epoxyphomalins A and B and characterization of related metabolites from the marine-derived fungus Paraconiothyrium sp” (J Nat Prod, 2010)
